Experimental data of several laboratories.
Compare with care: the assays were run in different laboratories.
Target: Myotonin-protein kinase (DMPK, Homo sapiens, UniProt Q09013)
Residues used in one study (Q09013 1-629): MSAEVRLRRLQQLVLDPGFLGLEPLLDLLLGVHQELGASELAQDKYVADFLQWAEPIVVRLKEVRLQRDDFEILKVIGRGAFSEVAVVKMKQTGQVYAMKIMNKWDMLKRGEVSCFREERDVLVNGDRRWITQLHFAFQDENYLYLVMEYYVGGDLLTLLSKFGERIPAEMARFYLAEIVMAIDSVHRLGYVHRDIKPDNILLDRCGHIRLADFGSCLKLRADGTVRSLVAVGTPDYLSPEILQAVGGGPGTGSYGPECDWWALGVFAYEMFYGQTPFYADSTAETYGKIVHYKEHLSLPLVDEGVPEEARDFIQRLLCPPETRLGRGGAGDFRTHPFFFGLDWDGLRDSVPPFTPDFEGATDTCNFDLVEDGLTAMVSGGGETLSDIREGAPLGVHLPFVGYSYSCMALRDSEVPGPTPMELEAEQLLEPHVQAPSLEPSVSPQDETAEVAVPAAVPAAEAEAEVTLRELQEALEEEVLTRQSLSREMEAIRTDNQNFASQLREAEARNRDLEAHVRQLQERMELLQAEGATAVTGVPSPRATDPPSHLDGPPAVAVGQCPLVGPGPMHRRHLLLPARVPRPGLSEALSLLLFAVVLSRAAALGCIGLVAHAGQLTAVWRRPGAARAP

The remaining binding of Nc1ncc2c(n1)-c1c([nH]c3ccc(C#CC4CC4)cc13)CCCC2 is reported as 82% (binding, competition with immobilised ligand; 1 µM).
COc1cnc(Nc2cccc(S(N)(=O)=O)c2)nc1N1CCN(c2ccccc2)C(=O)C1 gave a remaining binding of 100% (binding, competition with immobilised ligand; 1 µM).
For O=C(NCCCN1CCOCC1)c1ccc(Nc2ncc(Cl)c(-c3ccc(Cl)s3)n2)cc1, the remaining binding was 100% (binding, competition with immobilised ligand; 1 µM).
Cc1cnn2ncc(-c3ccnc(N(C)C)n3)c2c1 gave a remaining binding of 100% (binding; 1 µM).
Cn1nc(C(=O)NCc2ccc(C(=O)O)cc2)cc1-c1ccc2[nH]ccc2c1 has a remaining binding of 76% (cell-free assay, competition with immobilised ligand; 0.1 µM).
For CC1CCCN1c1nccc(-c2cnn3ncccc23)n1 (stereo not shown), the remaining binding was 94% (binding; 1 µM).
The remaining binding of CO[C@@H](C)c1c(Nc2ccc([C@@H](N(C)C(=O)C3CCS(=O)(=O)CC3)C(F)(F)F)cc2)cnc2cc(Cl)nn12 is reported as 91% (cell-free assay, competition with immobilised ligand; 1 µM).
For O=C(c1ccc(Nc2nccc(-c3cc4ccccc4s3)n2)cc1)N1CCC(N2CCCC2)CC1, the remaining binding was 100% (binding, competition with immobilised ligand; 1 µM).
The remaining binding of C[C@H]1CCN(c2nccc(-c3cnn4ncccc34)n2)C1 is reported as 100% (binding; 1 µM).
The remaining binding of COc1cccc(CNC(=O)c2nc3scc(COCc4ccc(C(=O)O)cc4)c3c(=O)[nH]2)c1 is reported as 85.4% (cell-free assay, competition with immobilised ligand; 1 µM).
With N[C@@H]1CCN(c2nccc(-c3cnn4ncccc34)n2)C1 the remaining binding was 94% (binding; 1 µM).
CCC(=O)N[C@H]1CC[C@@H](C(=O)N(C)c2ccc(-c3nc4ccccc4o3)cc2)C1 gave a remaining binding of 100% (cell-free assay, competition with immobilised ligand; 1 µM).
For O=C(NCC1CCOCC1)c1n[nH]cc1NC(=O)c1c(F)cccc1F, the remaining binding was 38% (binding, competition with immobilised ligand; 1 µM).
O=C(NCCCN1CCOCC1)c1ccc(Nc2nccc(-c3cc4ccccc4s3)n2)cc1 has a remaining binding of 100% (binding, competition with immobilised ligand; 1 µM).
CNCc1ccccc1-c1csc([C@H](C)Nc2nc(C)nc3cc(OC)c(OC)cc23)c1 gave a remaining binding of 85% (cell-free assay, competition with immobilised ligand; 1 µM).
The remaining binding of FC(F)(F)Oc1cccc(-c2cnc3ccc(-c4ccncc4)nn23)c1 is reported as 99% (cell-free assay, competition with immobilised ligand; 5 µM).
The remaining binding of CN(C)c1nccc(-c2cnn3ncccc23)n1 is reported as 100% (binding; 1 µM).
C[C@H](NC(=O)c1cnc2n1[C@](C)(Cc1ccc(C#N)cc1)C(=O)N2c1cc(Cl)c(F)c(Cl)c1)C(=O)NC1(c2ccccn2)CC1 has a remaining binding of 67% (cell-free assay, competition with immobilised ligand; 1 µM).
The remaining binding of CN(CCCC(F)(F)F)c1nccc(-c2cnn3ncccc23)n1 is reported as 80% (binding; 1 µM).
CCS(=O)(=O)c1cc2cc(C[C@@](O)(CC(C)(C)c3ccc(F)cc3C(N)=O)C(F)(F)F)[nH]c2cn1 has a remaining binding of 85% (cell-free assay, competition with immobilised ligand; 1 µM).
c1cnn2ncc(-c3ccnc(N4CCC45COC5)n3)c2c1 has a remaining binding of 98% (binding; 1 µM).
COc1ncc2cc3ccccc3nc2c1C#N gave a remaining binding of 100% (cell-free assay, competition with immobilised ligand; 5 µM).
